Xi reactivation: activators of inactive X chromosome reactivation, primary screen, imaging, XiGFP fibroblasts, GFP high-content imaging, set 2. activation, % at 7.58 µM. 360,000 tested, 0.055% active. XiGFP mouse fibroblasts, % GFP-positive cells imaging, 3 d; cells co-treated with 5-aza-dC sensitizer; scaled so ellipticine positive control = 100%. AID 743238, 2013;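 active = mean normalized replicate activation at least 10% and every replicate at or above 10%; inconclusive = only one of the two criteria met; inactive = mean below 10% and not all replicates reach 10%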;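 also: 0% = median of on-plate neutral control wells and 100% = ellipticine 6 µM median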
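System: 68-5-11 XiGFP fibroblast line | Buffer or medium: DMEM containing 5-aza-dC | Compound: Single point | Times: Compounds 3 days, fix/stain 15 min at room temperature | Benchmarks: Positive control ellipticine, 6 µM final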
SIRT5 block: SIRT5 desuccinylase inhibitors, primary screen, biochemical, fluorescence imaging, single point, set 5; NAD-dependent protein deacylase sirtuin-5, mitochondrial (Homo sapiens), Q9NXA8; Purified SirT5, succinyl-peptide AMC, trypsin-coupled fluorescence; 330,000 tested, 1.1% active; AID 652115, 2013; inhibition, % at 15 µM; in the data active = inhibition above about 15%; inconclusive = no clear call, values can overlap the other calls
Target sequence (Q9NXA8 whole entry, looked up): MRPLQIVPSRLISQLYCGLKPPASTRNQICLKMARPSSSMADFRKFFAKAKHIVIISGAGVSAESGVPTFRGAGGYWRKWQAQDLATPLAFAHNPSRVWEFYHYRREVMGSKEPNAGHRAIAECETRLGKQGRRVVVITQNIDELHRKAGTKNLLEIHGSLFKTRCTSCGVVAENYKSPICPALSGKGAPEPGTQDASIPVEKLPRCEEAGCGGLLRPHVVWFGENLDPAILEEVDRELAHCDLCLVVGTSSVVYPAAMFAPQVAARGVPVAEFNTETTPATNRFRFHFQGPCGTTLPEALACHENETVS
FN deposit inh: inhibitors of fibronectin matrix deposition, primary screen, AH1F cells, Alexa488-fibronectin fluorescence, plate reader; AH1F fibroblasts, overnight; inhibition, % at 12.6 µM; 350,000 tested, 0.086% active; AID 743247, 2014;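 active = mean inhibition across replicates of 30% or more, regardless of how many single replicates reach that level; inconclusive = mean under 30% yet at least half of replicates reach 30%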;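 also: positive control wells lacked labelled fibronectin entirely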
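Assay system: AH1F fibroblasts assembling fluorescent fibronectin matrix; Amount: 10000 AH1F cells per well; Buffer or medium: DMEM, 2% serum; Probe or stimulus: Alexa488-fibronectin, 24 nM final in well; Doses: single compound dose, delivered by pin transfer; Incubation: 1 h adhesion, overnight exposure; Measured by: fluorescence 485/525 nm; Read-out: fibronectin deposition inhibition.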
ARNT-TACC3 inh: disruptors of ARNT/TACC3 protein interaction, primary screen, biochemical, AlphaScreen, single concentration; Transforming acidic coiled-coil-containing protein 3 (Homo sapiens), Q9Y6A5; AlphaScreen His-ARNT PAS-B/GST-TACC3 binding, luminescence; TACC3 fragment carries E629A point mutation; inhibition, % at 9.99 µM; 390,000 tested, 0.66% active;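 active = mean inhibition of replicates at least 50% and at least half of replicates each reaching 50%; inconclusive = half or more replicates reach 50% but mean below 50%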;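 also: 0% = complete ARNT plus TACC3 wells and 100% = ARNT alone without TACC3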
FGF22 binding: binders of human FGF22 protein, primary screen, FGF22 synaptogenesis inhibitor project, biophysical, thermal shift, single point. Fibroblast growth factor 22 (Homo sapiens), Q9HCT0. recombinant FGF22 thermal shift, SYPRO orange fluorescence; percent of sucrose octasulfate shift, DMSO zero. activity (Tm shift, normalised), % at 9.99 µM. 340,000 tested, 1.5% active;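 active = mean Tm shift, scaled 0 neutral to 100 positive control, at about 1.3% or above, every replicate too, limit read from the data; inconclusive = no clear call, values can overlap the other calls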
Target sequence (Q9HCT0 whole entry, looked up): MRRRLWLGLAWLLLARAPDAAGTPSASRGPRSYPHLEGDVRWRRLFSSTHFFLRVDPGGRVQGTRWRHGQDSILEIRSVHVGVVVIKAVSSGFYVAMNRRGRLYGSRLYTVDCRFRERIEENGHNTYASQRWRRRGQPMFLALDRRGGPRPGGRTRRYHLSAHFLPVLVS
DENV2 CPE rescue: inhibitors of DENV2 cytopathic effect, primary screen, cell-based, plate reader, single concentration | DENV2-infected cells, cytopathic effect rescue | CPE inhibition, % at 9.99 µM | 350,000 tested, 1.7% active | AID 651640, 2012; in the data active = CPE inhibition above about 20%, passing the limit was not always enough; inconclusive = no clear call, values can overlap the other calls; tested in BHK-21 cells;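 also: 0% = median of neutral control wells and 100% = median of positive control wells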
An asterisk follows results filed as active; ? = inconclusive; nt = no result given. Hits are enriched below; roughly 3.8% of the tested compounds scored in any of these assays.

SMILES | Xi reactivation | SIRT5 block | FN deposit inh | ARNT-TACC3 inh | FGF22 binding | DENV2 CPE rescue
COc1ccc(OC)c(NC(=O)CSc2nn3c(=O)c(C)nnc3s2)c1 | 0 | 2 | 5 | 69* | 0 | 1
Cc1ccc(CNC(=O)c2nn(C)c3c2CS(=O)(=O)c2ccccc2-3)cc1 | 0 | -2 | 6 | -9 | 0 | -2
CO[C@H]1CN(C)C(=O)c2ccc(NC(=O)Nc3ccccc3)cc2OC[C@@H](C)N(C(=O)CC2CC2)C[C@H]1C | 0 | 3 | -2 | -3 | 0 | -9
COC(=O)[C@@]12C[C@@H](CC(=O)NCc3ccc(C)o3)C(=O)N(Cc3ccccc3)C1=CCC(C)(C)C2 | 0 | -2 | -15 | nt | 0 | 6
CCOC(=O)c1c2c(n(Cc3ccccc3)c1C)C(=O)C(=O)c1ccccc1-2 | 2 | -2 | 30* | 0 | 0 | -3
C[C@H](CO)N1C[C@H](C)[C@H](CN(C)C(=O)Cc2ccccn2)Oc2cc(C#Cc3ccccc3)ccc2S1(=O)=O | 1 | 3 | -8 | -4 | 0 | ?
C[C@H]1CN([C@@H](C)CO)C(=O)c2cc(-c3cccnc3)cnc2O[C@H]1CN(C)C | 0 | 4 | -23 | -4 | 0 | 73*
COc1ccc(S(=O)(=O)N(C)C[C@H]2OCCCC[C@H](C)Oc3ccc(NS(=O)(=O)c4ccc(C)cc4)cc3C(=O)N([C@@H](C)CO)C[C@H]2C)cc1 | 0 | 20* | nt | -5 | 0 | 5
CN(c1ccccc1)S(=O)(=O)c1cccc(NC(=O)COc2ccccc2)c1 | 0 | 5 | -4 | 2 | 0 | -7
CC(=O)Nc1ccc(NC(=O)c2ccccc2C)cc1 | nt | -1 | nt | -9 | 0 | -6
C[C@H](CO)N1C[C@H](C)[C@H](CN(C)Cc2ccc(C(F)(F)F)cc2)OCc2ccccc2-c2ccccc2C1=O | 0 | 14 | -13 | nt | 0 | -14
Cc1ccccc1NC(=O)CSc1nn2c(=O)c(C)nnc2s1 | 0 | -1 | 4 | 51* | 0 | nt
C[C@H](CO)N1C[C@H](C)[C@@H](CN(C)S(C)(=O)=O)Oc2ccc(NC(=O)Cc3ccccc3)cc2CC1=O | 0 | 7 | nt | -5 | 0 | 23*
O=C(Cn1ccc(=O)[nH]c1=O)Nc1ccc(O)c([N+](=O)[O-])c1 | 0 | nt | 0 | -6 | 43* | 1
C#CCn1c(-c2cccs2)nc2ccccc21 | 0 | -15 | -6 | -1 | 43* | -1
C[C@@H]1CCCCO[C@H](CN(C)S(=O)(=O)c2ccc(Cl)cc2)[C@H](C)CN([C@@H](C)CO)C(=O)c2cc(NS(=O)(=O)c3ccccc3)ccc2O1 | 0 | 16* | -3 | nt | 0 | -11
C[C@H](NC(=O)C[C@H]1CC[C@@H](NC(=O)Cc2ccccn2)[C@H](CO)O1)c1ccccc1 | 0 | 0 | 0 | 2 | 0 | 0
CCC(=O)N1C[C@H](O)COC[C@H]2O[C@@H](CC(=O)NCc3ccccc3Cl)CC[C@@H]21 | 0 | 3 | 3 | -3 | 0 | 0
CCOP(=O)(OCC)c1ccc2c(c1)C(=O)c1ccccc1CC2 | 0 | nt | 11 | 6 | 0 | 46*
Clc1ccccc1N1CCN(Cc2c[nH]c3ccccc23)CC1 | 0 | 3 | -6 | 7 | 0 | -5
CCOC(=O)C1(Cc2ccccc2)CCCN(C(=O)C=C(C)C)C1 (configuration not stated) | 0 | 1 | -7 | -3 | 0 | -7
CC(=O)Nc1ccc(NC(=O)Cn2nc([N+](=O)[O-])c(Br)c2C)cc1 | 1 | 0 | 4 | -1 | 0 | -12
O=C(c1cccnc1)N1CCCCN2[C@H](C1)[C@@H](c1ccc(C#Cc3ccccn3)cc1)[C@@H]2CO | 0 | 0 | nt | 11 | 1 | -2
Cc1ccc2c3c(cccc13)-c1ccccc1C2=O | 0 | nt | 2 | nt | 0 | -3
CN1C(C)(C)c2ccccc2OS1(=O)=O | 0 | 0 | 0 | nt | 1 | 25*
SMILES | Xi reactivation | SIRT5 block | FN deposit inh | ARNT-TACC3 inh | FGF22 binding | DENV2 CPE rescue
Cn1c(CN2CCN(C(=O)c3ccccc3Cl)CC2)nc2cc([N+](=O)[O-])ccc21 | 0 | 0 | -10 | -5 | 44* | nt
Cc1ccc(S(=O)(=O)N[C@H]2CC[C@@H](CCn3cc(-c4cccc(F)c4)nn3)O[C@H]2CO)cc1 | 0 | 2 | 1 | -1 | 0 | 34*
C[C@H]1CN([C@@H](C)CO)C(=O)c2cc(NS(=O)(=O)c3cn(C)cn3)ccc2O[C@H]1CN(C)S(=O)(=O)c1cn(C)cn1 | -1 | nt | nt | nt | nt | nt
O=C(C[C@@H]1C=C[C@@H](NS(=O)(=O)c2ccc(F)cc2)[C@H](CO)O1)NCc1ccccc1F | 1 | -3 | nt | nt | nt | 15
CC(C)(C)CN1C(=O)C(=O)NC[C@@H]1CCCCN | 0 | nt | 17 | -3 | 0 | 136*
O=C(NCCc1ccncc1)[C@H]1[C@H](CO)[C@H]2Cn3c(ccc(C4=CCCCC4)c3=O)[C@@H]1N2CC1CC1 | 0 | nt | nt | nt | nt | nt
CCOC(=O)C1=C(CN2CCOCC2)NC(=O)NC1c1cccc([N+](=O)[O-])c1 (configuration not stated) | 0 | 16* | -10 | -4 | 0 | -1
O=C(c1ccco1)N1CCN(Cc2cc(=O)c(OCc3ccccc3F)co2)CC1 | 0 | -3 | -3 | 0 | 66* | ?
O=C(N[C@@H]1CC[C@@H](CCn2cc(-c3cccnc3)nn2)O[C@H]1CO)c1ccccc1F | 0 | 14 | nt | -8 | 0 | 4
O=C(COC(=O)c1nc(Cl)ccc1Cl)NNC(=O)c1ccccc1 | 0 | -3 | 4 | -1 | nt | -4
Cc1ccc(S(=O)(=O)Nc2ccc3c(c2)C(=O)N([C@@H](C)CO)C[C@@H](C)[C@H](CN(C)C(=O)Nc2ccccc2)OCCCC[C@@H](C)O3)cc1 | 0 | 5 | nt | 4 | 0 | 2
Cc1sc2nc(SCC(=O)O)[nH]c(=O)c2c1C | 0 | -3 | 7 | -3 | 43* | 4
C[C@H](CO)N1C[C@H](C)[C@@H](CN(C)S(=O)(=O)c2ccccc2)OCCCC[C@H](C)Oc2ccc(NC(=O)Nc3ccc(F)cc3)cc2C1=O | 0 | 2 | nt | 13 | 0 | 52*

Bioassay records deposited in PubChem by Broad Institute.
